Screens (PubChem)
Wee1 degr inh = blocks degradation of human Wee1 kinase. reporter increase, % at 5 µM. HeLa Luc-Wee1K328M stability, luciferase luminescence; 100% = proteasome inhibitor MG132 effect. P30291. 220,000 compounds, 1.2% hits;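 active means activation above the mean of all tested compounds plus 3 SD, set per screening run, cut at about 8.8% in these data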;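 further: cells exposed to compound for 20 h before luminescence read; 0% = DMSO alone and 100% = MG132 at 30 µM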
Lmaj promast = reduces viability of Leishmania major promastigotes | resazurin fluorescence viability | 200,000 compounds, 9% hits | AID 1063 | inhibition, % at 10 µM;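 further: promastigotes grown with compound for 44 hours at 28 °C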
Arbovirus inh = blocks arbovirus infection; inhibition, % at 10 µM; arbovirus infection cell-based antiviral screen; 200,000 compounds, 0.37% hits; AID 1251; in the data active means inhibition above about 30%
Rad51 HR inh = Rad51 (human) homologous recombination inhibition; 200,000 compounds, 0.085% hits; inhibition, % at 10 µM; Q06609; hRad51 DNA strand exchange, fluorescence dequenching;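 active means inhibition above 40% at the single screening dose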;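 further: 0% = DMSO control wells and 100% = blanks with heterologous ssDNA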
Target sequence (Q06609 whole entry, looked up): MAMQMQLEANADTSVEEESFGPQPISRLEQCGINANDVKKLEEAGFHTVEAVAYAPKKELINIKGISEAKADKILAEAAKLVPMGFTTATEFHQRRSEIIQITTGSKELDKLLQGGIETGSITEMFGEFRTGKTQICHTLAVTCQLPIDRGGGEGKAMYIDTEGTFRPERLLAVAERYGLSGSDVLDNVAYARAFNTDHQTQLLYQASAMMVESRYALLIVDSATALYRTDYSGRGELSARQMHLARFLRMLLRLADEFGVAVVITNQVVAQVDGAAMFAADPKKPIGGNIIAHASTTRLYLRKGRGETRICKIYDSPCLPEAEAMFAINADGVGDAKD
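Test system – preformed human Rad51 ssDNA filaments · Reagent – Donor/quencher-labelled 47-bp dsDNA substrate · Incubation – 37 °C 15-min filament assembly, 30-min compound preincubation, 15-min exchange · Signal – FRET fluorescence dequenching, excitation 485 nm, emission 520 nm · Read-out – percent inhibition from fluorescence, normalised to plate control and blank means · Benchmarks – plate control and blank wells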
PKD1 kinase inh = inhibitors of human PKD1 kinase | Q15139 | PKD1 kinase fluorescence polarization assay | inhibition, % (concentration not given with the values) | 200,000 compounds, 0.056% hits | AID 797
CHOP inhibitor = blocks CHOP induction under ER stress; CHO-K1 CHOP-promoter luciferase, tunicamycin-induced, 15-18 h; inhibition, % at 10 µM; 220,000 compounds, 3.8% hits; AID 2732;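 active means compounds that reduced the stress-induced luciferase reporter signal by more than about 70% of percent inhibition, limit read from the data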;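 further: 0% = tunicamycin plus vehicle and 100% = wells without tunicamycin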
* marks the source's active call; other numbers are inactive results. Only some compounds are listed: those with a hit (about 12% of all), similar ones and a draw of the others. Unless noted, no stated cut-off is given here; in the data, active means inhibition above about 50%; inactive means the rest.

`O=C(O)c1ccc(NC2=Nc3cccc4cccc2c34)cc1` gave Wee1 degr inh -2 and CHOP inhibitor -18.
CC(C)(C)C(=O)N1CCc2cc(-c3csc(N)n3)ccc21 was read as Wee1 degr inh -3, Lmaj promast 59*, Arbovirus inh -12, Rad51 HR inh -15, PKD1 kinase inh -3 and CHOP inhibitor 17.
`CCOC(=O)N1CC=C2C(C#N)=C(N)C(C#N)(C#N)[C@H](c3ccccc3OCC)[C@H]2C1` gave Wee1 degr inh -1, Lmaj promast 11, Arbovirus inh 4, Rad51 HR inh -8, PKD1 kinase inh -11 and CHOP inhibitor 74*.
`COc1ccc(OCC(=O)Nc2cccc(NC(=O)c3ccco3)c2)cc1` gave Wee1 degr inh -2, Lmaj promast 13, Arbovirus inh -8, Rad51 HR inh 2, PKD1 kinase inh -5 and CHOP inhibitor -8.
`CCOC(=O)Cc1ccc(NC(=O)c2ccc(C(C)(C)C)cc2)cc1` gave Wee1 degr inh 0, Lmaj promast 3, Arbovirus inh -31, Rad51 HR inh -1, PKD1 kinase inh -7 and CHOP inhibitor 86*.
`Cc1cc(/C=N/Nc2ncnc(N)c2[N+](=O)[O-])c(C)n1-c1ccccc1` gave Wee1 degr inh -5, Rad51 HR inh 10 and CHOP inhibitor 83*.
Screening CN(C)c1ccc(/C=N/NC(=O)COc2ccccc2)cc1 returned Wee1 degr inh -1, Lmaj promast -8, Arbovirus inh 1, Rad51 HR inh -1, PKD1 kinase inh 2 and CHOP inhibitor 11.
`c1ccc2c(c1)OCCOCCOCCOCCOc1ccccc1OCCOCCOCCO2` gave Wee1 degr inh 3, Lmaj promast 99*, Arbovirus inh 12, Rad51 HR inh 2, PKD1 kinase inh 6 and CHOP inhibitor 17.
For O=C(Cc1ccccc1[N+](=O)[O-])NCc1ccco1 the results were Wee1 degr inh 3, Lmaj promast -8, Arbovirus inh 8, PKD1 kinase inh 2 and CHOP inhibitor -1.
For C(=C\c1ccccc1)/CSc1nc2ncccc2[nH]1 the results were Wee1 degr inh 1 and CHOP inhibitor 15.
For Cc1cc2ccccn2c1C(=O)c1ccc([N+](=O)[O-])o1 the results were Wee1 degr inh 0, Lmaj promast 99*, Arbovirus inh -37, Rad51 HR inh -2, PKD1 kinase inh 1 and CHOP inhibitor 6.
`c1ccc(C[n+]2cccc3c4ccccc4ccc32)cc1` gave Wee1 degr inh -1, Lmaj promast 97*, Arbovirus inh 2, Rad51 HR inh -5, PKD1 kinase inh -3 and CHOP inhibitor -10.
O=C(Nc1nnc(C2CC2)o1)c1ccc(S(=O)(=O)N2CCCc3ccccc32)cc1 was read as Lmaj promast 99*, Arbovirus inh -8 and PKD1 kinase inh -13.
For CCCc1nc(SCC(=O)Nc2cc(Cl)ccc2OC)c2c(=O)n(C)c(=O)n(C)c2n1 the results were Wee1 degr inh 2, Lmaj promast -4, Arbovirus inh -12, Rad51 HR inh 6, PKD1 kinase inh 0 and CHOP inhibitor 79*.
`Cc1ccc(-n2cc(CN(C)Cc3ncc[nH]3)c(-c3cccc(C)c3)n2)cc1` gave Wee1 degr inh -1, Lmaj promast 83*, Arbovirus inh -8, Rad51 HR inh 4, PKD1 kinase inh -1 and CHOP inhibitor 22.
For CCNC(=S)NC1CC2CCC(C1)N2Cc1ccccc1 (stereo not drawn) the results were Wee1 degr inh -1, Lmaj promast 27, Arbovirus inh 3, Rad51 HR inh -8, PKD1 kinase inh -10 and CHOP inhibitor 21.
For CCN(CC)C(=O)C(C)OC(=O)COc1ccc(Cl)cc1Cl (stereo not drawn) the results were Wee1 degr inh 5, Lmaj promast 58*, Arbovirus inh 8, Rad51 HR inh -2, PKD1 kinase inh -8 and CHOP inhibitor 36.
`CCN(C(=O)COC(=O)c1cncc(Br)c1)C1CCS(=O)(=O)C1` (stereo not drawn) gave Wee1 degr inh -4, Lmaj promast -5, Arbovirus inh 6, Rad51 HR inh 2, PKD1 kinase inh -2 and CHOP inhibitor 10.
For O=C(c1ccc(Cl)cc1)c1ccc(CN2C(=O)c3ccccc3C2=O)o1 the results were Wee1 degr inh -1, Lmaj promast -4, Arbovirus inh -33, Rad51 HR inh 1, PKD1 kinase inh -4 and CHOP inhibitor 17.
`Oc1[nH]c2ccccc2c1N=Nc1ccccc1` gave Wee1 degr inh 0, Rad51 HR inh -6 and CHOP inhibitor 17.
COC(=O)N/N=C/c1cc(N=Nc2ccccc2Cl)ccc1O was read as Wee1 degr inh 1 and CHOP inhibitor 49.
Screening Cc1nc(-c2cccnc2)sc1C(=O)N/N=C/c1ccccc1Cl returned Wee1 degr inh 0, Rad51 HR inh 9 and CHOP inhibitor -36.
Cc1cc(C)cc(N(CC(=O)NC(C)(C)C)C(=O)CNC(=O)c2cccs2)c1 was read as Wee1 degr inh 5, Lmaj promast -2, Arbovirus inh -1, Rad51 HR inh 2, PKD1 kinase inh -5 and CHOP inhibitor -9.
`CC(C)OC(=O)CSc1ncnc2c1cnn2Cc1ccccc1` gave Wee1 degr inh 1, Lmaj promast 2, Arbovirus inh -3, Rad51 HR inh 5, PKD1 kinase inh -16 and CHOP inhibitor 75*.
`O=C1C(Cl)=C(N2CCOCC2)C(=O)N1CCc1ccccc1` gave Wee1 degr inh 8, Lmaj promast -2, Arbovirus inh 3, Rad51 HR inh 5, PKD1 kinase inh -15 and CHOP inhibitor 14.
For Cc1cccc(-c2noc(CN(C(=O)CCc3ccccc3)C(C)C)n2)c1 the results were Wee1 degr inh -2, Lmaj promast 0, Arbovirus inh 5, Rad51 HR inh 4, PKD1 kinase inh -3 and CHOP inhibitor 70*.
`O=c1cc(N2CCCCC2)c(-c2ccccc2)nn1Cc1ccc(F)cc1` gave Wee1 degr inh -2, Lmaj promast 24, Arbovirus inh -7, Rad51 HR inh -14, PKD1 kinase inh -4 and CHOP inhibitor 81*.
For COc1cc(/C=N/NC(N)=O)ccc1OC(=O)c1ccc(C)cc1 the results were Wee1 degr inh 0, Lmaj promast -4, Arbovirus inh 5, Rad51 HR inh -13, PKD1 kinase inh -5 and CHOP inhibitor 44.
`S=C1NCN(C2CCCCC2)CN1Cc1ccccc1` gave Wee1 degr inh 3, Lmaj promast -6, Arbovirus inh 6, Rad51 HR inh 16, PKD1 kinase inh 0 and CHOP inhibitor 25.
COc1ccc(C(=O)Nc2cc(C)nn2-c2nc3ccccc3[nH]2)c(OC)c1 was read as Wee1 degr inh -2, Lmaj promast 48, Arbovirus inh -6, Rad51 HR inh 0, PKD1 kinase inh -4 and CHOP inhibitor -15.
Screening CC(C)(C)c1ccc(C(=O)Nc2nnc(Cc3c[nH]c4ccccc34)s2)cc1 returned Wee1 degr inh -3, Lmaj promast -5, Arbovirus inh -25, Rad51 HR inh 7, PKD1 kinase inh -2 and CHOP inhibitor 75*.
